We go through one compound from ChEMBL document CHEMBL4043093, “2-Oxo-3, 4-dihydropyrimido[4, 5-d]pyrimidinyl derivatives as new irreversible pan fibroblast growth factor receptor (FGFR) inhibitors” (Eur J Med Chem, 2017).

Series [1] deals with Protein kinase C epsilon type (Homo sapiens) (UniProt Q02156). Nature of the series: Inhibition of wild-type human partial length PRKCE (A378 to P737 residues) expressed in HEK293 cells assessed as residual activity at 1000 nM after 30 mins by Kinomescan method relative to control. It counts as cell-based.
In series [2] the target is Mitogen-activated protein kinase 3 (Homo sapiens) (UniProt P27361). Briefly: Inhibition of wild-type human full length ERK1 (M1 to P379 residues) expressed in Escherichia coli BL21 assessed as residual activity at 1000 nM after 30 mins by Kinomescan method relative to control. Put shortly: (§1)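 Single-concentration screen at 1 µM across a 456-kinase KINOMEscan panel. The read-out is Percent Control for each kinase.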

The target in series [3] is Serine/threonine-protein kinase 26 (Homo sapiens) (UniProt Q9P289). Nature of the series: Inhibition of wild-type human full length MST4 (M1 to P416 residues) expressed in HEK293 cells assessed as residual activity at 1000 nM after 30 mins by Kinomescan method relative to control. It counts as cell-based. The method in brief: as §1
In series [4] the target is Casein kinase I isoform gamma-1 (Homo sapiens) (UniProt Q9HCP0). Briefly: Inhibition of wild-type human partial length CSNK1G1 (T15 to S353 residues) expressed in Escherichia coli BL21 assessed as residual activity at 1000 nM after 30 mins by Kinomescan method relative to control.
In series [5] the target is Ribosomal protein S6 kinase alpha-3 (Homo sapiens) (UniProt P51812). Nature of the series: Inhibition of wild-type human partial length N-terminal RSK3 kinase domain 1 (M1 to Q385 residues) expressed in Escherichia coli BL21 assessed as residual activity at 1000 nM after 30 mins by Kinomescan method relative to control.
Series [6] has as its target High affinity nerve growth factor receptor (Homo sapiens) (UniProt P04629). Nature of the series: Inhibition of wild-type human partial length TRKA (G475 to G790 residues) expressed in HEK293 cells assessed as residual activity at 1000 nM after 30 mins by Kinomescan method relative to control. It counts as cell-based.
Series [7] deals with Tyrosine-protein kinase ABL1 (Homo sapiens) (UniProt P00519). Briefly: Inhibition of wild-type human non-phosphorylated ABL1 (S229 to K512 residues) expressed in HEK293 cells assessed as residual activity at 1000 nM after 30 mins by Kinomescan method relative to control. In kind it is cell-based.
The target in series [8] is Ribosomal protein S6 kinase alpha-5 (Homo sapiens) (UniProt O75582). Briefly: Inhibition of wild-type human partial length N-terminal RPS6KA5 kinase domain 1 expressed in Escherichia coli BL21 assessed as residual activity at 1000 nM after 30 mins by Kinomescan method relative to control.
Series [9] has as its target PDGFRB (platelet-derived growth factor receptor beta) (Homo sapiens, UniProt P09619). Nature of the series: Inhibition of wild-type human partial length PDGFRB (V582 to Y1009 residues) expressed in Escherichia coli BL21 assessed as residual activity at 1000 nM after 30 mins by Kinomescan method relative to control. As to conditions: read-out: Activity.
The target of series [10] is Aurora kinase C (Homo sapiens) (UniProt Q9UQB9). Briefly: Inhibition of wild-type human full length AURKC (M1 to S275 residues) expressed in Escherichia coli BL21 assessed as residual activity at 1000 nM after 30 mins by Kinomescan method relative to control. Put shortly:
(§2)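 Single-point screen at a fixed 1 µM, run within a 456-kinase DiscoveRx KINOMEscan panel. Each kinase's read-out is Percent Control, i.e. signal relative to a control without compound. Hits were scored by a Percent Control < 35 cut-off, and an S(35) selectivity score was calculated across the non-mutant kinases.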

Series [11] deals with cAMP-dependent protein kinase catalytic subunit beta (Homo sapiens) (UniProt P22694). Nature of the series: Inhibition of wild-type human full length PKAC-beta (M1 to F351 residues) expressed in Escherichia coli BL21 assessed as residual activity at 1000 nM after 30 mins by Kinomescan method relative to control. Put shortly:
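Single-concentration screen at 1 µM against a 456-kinase panel (KINOMEscan). Read-out is Percent Control for each kinase. Across the 403 non-mutant kinases, an S(35) selectivity score was derived as the fraction of kinases with Percent Control < 35.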

Series [12] addresses Serine/threonine-protein kinase 32B (Homo sapiens) (UniProt Q9NY57). Nature of the series: Inhibition of wild-type human full length YANK2 (M1 to S414 residues) expressed in Escherichia coli BL21 assessed as residual activity at 1000 nM after 30 mins by Kinomescan method relative to control.
The subject of series [13] is Mast/stem cell growth factor receptor Kit (Homo sapiens), P10721 [L576P]. Briefly: Inhibition of human partial length KIT L576P mutant (Y545 to D952 residues) expressed in Escherichia coli BL21 assessed as residual activity at 1000 nM after 30 mins by Kinomescan method relative to control. Put shortly: (§3)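 KINOMEscan binding panel of 456 kinases, with the test compound at a single concentration of 1 µM. Read-out is Percent Control.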

In series [14] the target is cGMP-dependent protein kinase 1 (Homo sapiens) (UniProt Q13976). Briefly: Inhibition of wild-type human partial length PRKG1 (L339 to F686 residues) expressed in Escherichia coli BL21 assessed as residual activity at 1000 nM after 30 mins by Kinomescan method relative to control.
Series [15] addresses Mitotic checkpoint serine/threonine-protein kinase BUB1 (Homo sapiens) (UniProt O43683). Briefly: Inhibition of wild-type human partial length BUB1 (Q724 to K1085 residues) expressed in HEK293 cells assessed as residual activity at 1000 nM after 30 mins by Kinomescan method relative to control. In kind it is cell-based.
For series [16], the target named is Serine/threonine-protein kinase Nek7 (Homo sapiens) (UniProt Q8TDX7). Briefly: Inhibition of wild-type human full length NEK7 (M1 to S302 residues) expressed in Escherichia coli BL21 assessed as residual activity at 1000 nM after 30 mins by Kinomescan method relative to control. Put shortly:
as §1

Series [17] concerns the target Interferon-induced, double-stranded RNA-activated protein kinase (Homo sapiens) (UniProt P19525). Nature of the series: Inhibition of wild-type human partial length PRKR (F247 to C551 residues) expressed in Escherichia coli BL21 assessed as residual activity at 1000 nM after 30 mins by Kinomescan method relative to control.
Series [18] relates to Phosphatidylinositol 4,5-bisphosphate 3-kinase catalytic subunit alpha isoform (Homo sapiens), P42336 [E545K]. Briefly: Inhibition of human partial length PIK3CA E545K mutant (R108 to N1068 residues) expressed in HEK293 cells assessed as residual activity at 1000 nM after 30 mins by Kinomescan method relative to control. It counts as cell-based. The method in brief:
as §3

The test system of series [19] is Tyrosine-protein kinase ABL1 (Homo sapiens), P00519 [F317I]. Nature of the series: Inhibition of human phosphorylated ABL1 F317I mutant (S229 to K512 residues) expressed in HEK293 cells assessed as residual activity at 1000 nM after 30 mins by Kinomescan method relative to control. It counts as cell-based. The method in brief: as §2
Series [20] addresses Serine/threonine-protein kinase pim-1 (Homo sapiens) (UniProt P11309). Nature of the series: Inhibition of wild-type human partial length PIM1 (A15 to K313 residues) expressed in Escherichia coli BL21 assessed as residual activity at 1000 nM after 30 mins by Kinomescan method relative to control.

Regarding `COc1cc(OC)c(Cl)c(N2Cc3cnc(Nc4ccc(F)cc4)nc3N(C3CCN(C(=O)/C=C/CN(C)C)CC3)C2=O)c1Cl`, the Activity was found to be 89% in [1]; 100% in series [2]; 69% in [3]; 82% in [4]; 97% in series [5]; 38% in series [6]. Further, the Activity in series [7] worked out at 32%; in series [8], 99%; in series [10] it was 100%; in [11], 95%; in series [12] it was 83%; in [13] it was 2.6%. Also, the Activity in series [14] came to 100%; in series [15] it was 100%; in [16], 100%; in series [17], 76%; in [18], 99%; in series [19], 99%. Further, in series [20], the Activity was found to be 97%. Moreover, the activity at 0.5 h, 1 µM in series [9] is 1.5%.
